Laboratory results taken from publication PMC5725227 (Pharmaceutical research, 2014).

Key:
A549 cells = assay: In-vitro cytotoxicity, crystal violet dye assay; type: cell-based, human
[1] = Plasma pharmacokinetics after i.v. administration; type: in vivo, BALB/c mice; conditions: DIM-P, 5.0 mg/kg equivalent of DIM-P
Procedure, shortened: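 BALB/c mice, randomized (n = 6 per group) and fasted overnight, received a single i.v. dose (DIM-P equivalent 5.0 mg/kg). Plasma was deproteinized with acetonitrile and spun 15 min at 10,000 g. Analysis was C18 HPLC with acetonitrile:water 90:10 at 1.0 mL/min, UV 242 nm. Parameters were derived non-compartmentally.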

SMILES | IC50 (A549 cells; A549 cells, 72 h) | Cl [1] | Cmax [1] | K10-HL [1] | MRT [1] | Vss [1] | AUC0–24 ([1]; non-compartment analysis) | IC50 (A549 cells; Homo sapiens, A549, 72 h)
c1ccc(-c2ccc(C(c3c[nH]c4ccccc34)c3c[nH]c4ccccc34)cc2)cc1 [DIM-P, DIM-C-pPhC6H5] | 6.8 ± 0.7 µM | 37.74 ± 10.4 mL/kg/h | 216.25 ± 23.59 µg/mL | 2.98 ± 0.65 hr^−1 | 2.79 ± 1.02 h | 185.98 ± 29.89 mL/kg | 124.22 ± 13.65 µg·h/mL | 
CC(=O)O[C@@]12CO[C@@H]1C[C@H](O)[C@@]1(C)C(=O)[C@H](O)C3=C(C)[C@@H](OC(=O)[C@H](O)[C@@H](NC(=O)OC(C)(C)C)c4ccccc4)C[C@@](O)([C@@H](OC(=O)c4ccccc4)[C@H]21)C3(C)C [Doc, Docetaxel, reference compound] |  |  |  |  |  |  |  | 0.02 ± 0.01 µM
